E coli WT exp – blocks growth of wild type E. coli BW25113; OD600 absorbance; growth inhibition, % at 100 µM; actives 0.15% (n = 98,000);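 active = growth inhibition above about 50% at one test dose, limit read from the data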;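 note: growth measured after 20 h incubation at 37 °C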
PostGolgi ctrl – inhibits growth of the yeast control strain. actives 5% (n = 98,000). inhibition, % at 10 µM. efflux-deficient yeast background strain, growth absorbance A615, 16 h. AID 738
Cav3 T inh – blocks human Cav3.2 T-type calcium channel | actives 4% (n = 100,000) | Cav3.2-expressing cells, Fluo-4 calcium fluorescence FDSS; active compounds read low | B-score at 10 µM;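 active = single-dose well whose peak fluorescence ratio is a statistical outlier from its plate by either plate-standardised score or position-corrected B-score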
tolC growth inh – growth inhibitors of E. coli BW25113 tolC mutant; OD615; growth inhibition, % at 10 µM (by protocol); actives 2.2% (n = 65,000); AID 573;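 active = growth inhibition at or above a cutoff equal to the mean over every tested compound plus 3 SD, cut at about 60% in these data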;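 note: growth measured after 20 h incubation at 37 °C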
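Test system: E. coli BW25113 ΔtolC::kan bacteria; incubation: 37 °C, 20 h exposure; medium: LB broth supplemented with 50 µg/mL kanamycin; read-out basis: percent growth inhibition; signal: A615 absorbance measurement; compound: 10 µM final, single dose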
PostGolgi yeast – growth inhibition of a yeast mutant, post-Golgi transport screen; post-Golgi transport phenotypic cell assay; inhibition, % at 10 µM; actives 0.9% (n = 98,000);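 note: yeast cells grown in 1536-well plates; yeast grown about 18 h at 30C before absorbance read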
Numbers stand for hits; 0 = inactive; - = no result given. Most compounds without a hit are left out; they make up all but 8.4% or so of the library. Cut-off read from the data, not from the text of the source, unless noted: active = inhibition above about 30%; inactive = the rest.

SMILES | E coli WT exp | PostGolgi ctrl | Cav3 T inh | tolC growth inh | PostGolgi yeast
O=C(COc1ccc(Cl)cc1Cl)NCCCN1CCOCC1 | 0 | 0 | 0 | 0 | 65
CCS(=O)(=O)CCSc1nc2ccccc2o1 | 0 | 0 | 0 | 0 | 0
CCN1CCN(c2c(C(=O)c3ccc(OC)cc3)cnc3ccccc23)CC1 | - | - | 0 | - | -
O=c1oc2ccccc2c2c1ncn2CCN1CCOCC1 | 0 | 0 | 0 | 0 | 0
O=C(c1ccco1)N1CCN(C(=O)c2cc(-c3ccccc3)nc3ccccc23)CC1 | 0 | 31 | 0 | - | 0
CC1CCCN(C(=O)CSCC(=O)Nc2nc(-c3cccs3)cs2)C1 (configuration not stated) | 0 | 63.5 | -5.23 | 0 | 0
c1ccc2c(-c3nc(-c4ccncc4)no3)cccc2c1 | 0 | 0 | 0 | 0 | 0
O=c1nc(NC2CCCC2)ccn1Cc1cccc(Br)c1 | 0 | 50 | 0 | 0 | 0
Cc1cccc(C)c1NC(=S)NC(=O)CCc1ccccc1 | 0 | 0 | 0 | - | 0
COc1ccc(CSc2nnc(Cc3sc(-c4ccccc4)nc3-c3ccccc3)o2)cc1 | 0 | 0 | -5.2 | - | 0
CCOC(=O)CN1C(=O)N[C@@H](c2cccc(C(F)(F)F)c2)C(C(=O)OC)=C1C | - | - | 0 | - | -
CCOC(=O)C1CCCN(S(=O)(=O)c2ccc(OC)c3ccccc23)C1 (configuration not stated) | 0 | 0 | -4 | 0 | 0
COc1ccc(C(C(=O)OC(C)CN(C)C)c2ccccc2)cc1 (configuration not stated) | 0 | 0 | 0 | 0 | 35
Cc1oc(-c2ccccc2F)nc1CN1CCC(C(=O)NCCC2=CCCCC2)CC1 | 0 | 0 | -5.7 | 0 | 0
COc1ccc(CNC(=O)C2CCN(S(=O)(=O)c3cc(OC)ccc3OC)CC2)cc1 | 0 | 0 | 0 | 0 | 0
COc1ccccc1NS(=O)(=O)c1ccc(C)c(C(=O)NCC2CCCO2)c1 (configuration not stated) | 0 | 0 | 0 | 0 | 0
O=c1[nH]c(SCc2cccc(Cl)c2)nc2c1CCCC2 | 0 | 34 | 0 | 0 | 0
Cc1cc(Cl)ccc1OCCCC(=O)Nc1cccnc1 | 0 | 0 | 0 | 0 | 34
O=C(C1CCCN(Cc2ccccc2)C1)N1CCc2ccccc2C1 (configuration not stated) | 0 | 0 | - | - | 0
O=S1(=O)CC(N2CCCCC2)C(N2CCCCC2)C1 (configuration not stated) | 0 | 0 | 0 | 0 | 0
CC1CN(c2nc3ccccc3nc2C(C#N)C(=O)NCc2ccc3c(c2)OCO3)CC(C)O1 (configuration not stated) | 0 | 0 | -7.9 | 0 | 0
OCC[C@H]1C[C@H](O)[C@@H](O)[C@]2(CCCO2)O1 | - | - | 0 | - | -
Cc1sc2nc(SCC(=O)NCc3ccco3)n(-c3ccccc3)c(=O)c2c1C | 0 | 0 | 0 | 0 | 0
C=CCNc1nc(N(c2ccccc2)c2ccccc2)nc(-n2ccnc2)n1 | 0 | 35 | 0 | 0 | 0
CN1CCN(c2oc(-c3ccco3)nc2S(=O)(=O)c2ccccc2)CC1 | 0 | 0 | 0 | 0 | 0
SMILES | E coli WT exp | PostGolgi ctrl | Cav3 T inh | tolC growth inh | PostGolgi yeast
Cc1nc2sc(C(c3cccs3)N3CCN(c4cccc(Cl)c4)CC3)c(O)n2n1 (configuration not stated) | 0 | 48 | 0 | 0 | 0
CCC(C)N1C(=O)/C(=C/c2c(NCCCOC(C)C)nc3c(C)cccn3c2=O)SC1=S (configuration not stated) | 0 | 0 | -5.1 | - | 0
C/C(CCC12CC3CC(CC(C3)C1)C2)=N\NC(N)=S | 0 | 44.8 | 0 | - | 85.9
Cc1cc(C)cc(NC(=S)NCc2ccc3c(c2)OCO3)c1 | - | - | -4.8 | - | -
Cc1ccc(N2C(=O)c3cccc4c(N5CCN(C)CC5)ccc(c34)C2=O)c2cccnc12 | 0 | 0 | -4.3 | 0 | 0
CCOC(=O)Cn1c(=O)c2c(nc3n2CCN3Cc2ccccc2)n(C)c1=O | 0 | 0 | 0 | 0 | 0
O=C(Cn1c(-c2cscn2)nc2ccccc21)Nc1ccc2ccccc2c1 | 0 | 0 | -4.8 | - | 0
CCN(CC)S(=O)(=O)c1ccc2c(c1)nc(CCC(=O)Nc1cccc(C(F)(F)F)c1)n2CC | 0 | 0 | 0 | - | 0
Cc1ccc2nc(SCc3nnc(-c4ccccc4Br)o3)[nH]c2c1 | 0 | 0 | 0 | - | 0
OCCNc1ncnc2c1c(-c1ccccc1)c(-c1ccccc1)n2Cc1ccco1 | 0 | 33.1 | -4.96 | 0 | 0
Cc1ccc2cc(C#N)c(SCC(=O)N3CCCc4ccccc43)nc2c1C | 0 | 0 | - | - | 0
CC(C)c1ccc(C(C(=O)NC(C)(C)C)N(C(=O)CNC(=O)c2ccco2)c2cccnc2)cc1 (configuration not stated) | - | - | 0 | - | -
CCOC(=O)c1sc(NC(=O)c2cc3n(n2)C(C(F)(F)F)CC(c2ccccc2)N3)c(C(=O)OCC)c1C (configuration not stated) | 0 | 0 | 0 | - | 0
CCn1ncc(/C=N/NS(=O)(=O)c2ccc(Cl)cc2)c1C | 0 | 0 | 0 | - | 0
CC(=O)Nc1ccc(S(=O)(=O)Nc2nc3ccccc3s2)cc1 | 0 | 0 | 0 | - | 0
O=C(c1cc2nc(-c3cccs3)cc(C(F)(F)F)n2n1)N1CCCc2ccccc21 | 0 | 0 | -4.8 | - | 0
COc1ccc(NS(=O)(=O)c2ccc(NS(=O)(=O)c3ccc(C)cc3)cc2)nn1 | 0 | 0 | - | 0 | 0
Cc1ccccc1OCC(=O)N1N=C(C(F)(F)F)CC1(O)C(C)(C)C (configuration not stated) | - | - | -8.2 | - | -
Cc1ccc2cc(C#N)c(N3CCCC3)nc2c1C | 0 | 47 | - | 0 | 0
O=C(CCc1nc(-c2ccccc2F)no1)NCCc1ccccc1Cl | 0 | 0 | -7.78 | 0 | 0
COc1cccc(N2[C@@H](CC(=O)O)c3cc(C(F)(F)F)ccc3S2(=O)=O)c1 | - | - | 0 | - | -
COc1ccc(Cc2nc(C(=O)NCc3ccccc3OC)cs2)cc1 | 0 | 35 | -6.7 | - | 0
Cn1ncc(C#N)c1NC(=O)C1CC(c2c(F)cccc2Cl)=NO1 (configuration not stated) | 0 | 0 | 0 | 0 | 0
O=C(CS(=O)(=O)c1cccc(C(F)(F)F)c1)Nc1ccccc1Cl | 0 | 0 | 0 | - | 0
Cc1ccc2c(c1)cc(CN(Cc1ccco1)C(=O)COc1ccccc1)c1nnnn12 | 0 | 42 | 0 | 0 | 0
SMILES | E coli WT exp | PostGolgi ctrl | Cav3 T inh | tolC growth inh | PostGolgi yeast
Cc1ccc(OCC(=O)Nc2ccc(F)cc2)cc1C | - | - | 0 | - | -
C=CCOc1ccc(C2C(C#N)=C(N)N(Nc3ccccc3)C3=C2C(=O)CCC3)cc1OC (configuration not stated) | 0 | 0 | 0 | - | 0
COc1ccc(C(C(O)C(=O)c2c[nH]c3ccccc23)N2CCN(c3ccc(OC)cc3)CC2)cc1 (configuration not stated) | 0 | 0 | - | 76 | 0
N#Cc1nc(COc2cccc(Cl)c2)oc1NCc1ccco1 | 0 | 33 | 0 | 0 | 0
COc1ccc(-c2noc(CCC(=O)N3CCN(c4cccc(C(F)(F)F)c4)CC3)n2)cc1 | 0 | 0 | -4.81 | 0 | 0
CCn1c(SCC(=O)Nc2cc(C)on2)nc2c(c1=O)SC(C)C2 (configuration not stated) | 0 | 0 | 0 | 0 | 0
COC(=O)C(Cc1cnc(Cl)s1)(C(=O)OC)c1ccc([N+](=O)[O-])cc1[N+](=O)[O-] | 0 | 0 | 0 | - | 0
COc1ccc(Nc2ccc3c(c2)=NC2(CCCCC2)[N+]=3[O-])cc1 | 0 | 0 | 0 | 0 | 0
Cc1cc(-c2cc(C(=O)Nc3ccccc3)on2)nc(NCC2CC2)n1 | - | - | 0 | - | -
O=C1c2ccccc2C(=O)N1CC1c2ccccc2CCN1C(=O)C1CCCCC1 (configuration not stated) | 0 | 0 | 0 | - | 0
